From ChEMBL document CHEMBL3525967, “In vitro glucuronidation of the antibacterial triclocarban and its oxidative metabolites” (Drug Metab Dispos, 2012)

How the values were obtained:
Type in all cases: ADME
Liver microsome = assay: Drug metabolism in human liver microsomes assessed as glucuronidation incubated for 5 mins prior to UDPGA addition measured after 5 to 30 mins by LC-UV analysis
How it was run: (§1)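 Microsomes or Sf-9 Supersomes (5 µg protein in 200 µL 100 mM potassium phosphate pH 7.4) pre-treated with alamethicin on ice 15 min; substrate 10 µM final (2% DMSO), MgCl2 and saccharolactone 10 mM each; 5 min preincubation at 37 °C, then UDPGA to start. Samples taken at 5, 10, 15, 30 min (or 2, 5, 10, 15 min) into ACN with internal standard; LC-UV-ESI-MS/MS.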

[1] = Drug metabolism in B6C3F1 mouse liver microsomes assessed as glucuronidation incubated for 5 mins prior to UDPGA addition measured after 5 to 30 mins by LC-UV analysis; how it was run: as §1
[2] = Drug metabolism in human kidney microsomes assessed as glucuronidation incubated for 5 mins prior to UDPGA addition measured after 5 to 30 mins by LC-UV analysis; how it was run: as §1
[3] = molecular target: T1, UDP-glucuronosyltransferase 1A1 (Homo sapiens, UniProt P22309); assay: Drug metabolism assessed as human UGT1A1-mediated glucuronidation expressed in baculovirus infected insect sf9 cells incubated for 5 mins prior to UDPGA addition measured after 5 to 30 mins by LC-UV analysis; how it was run: as §1
T1 sequence (P22309 whole entry): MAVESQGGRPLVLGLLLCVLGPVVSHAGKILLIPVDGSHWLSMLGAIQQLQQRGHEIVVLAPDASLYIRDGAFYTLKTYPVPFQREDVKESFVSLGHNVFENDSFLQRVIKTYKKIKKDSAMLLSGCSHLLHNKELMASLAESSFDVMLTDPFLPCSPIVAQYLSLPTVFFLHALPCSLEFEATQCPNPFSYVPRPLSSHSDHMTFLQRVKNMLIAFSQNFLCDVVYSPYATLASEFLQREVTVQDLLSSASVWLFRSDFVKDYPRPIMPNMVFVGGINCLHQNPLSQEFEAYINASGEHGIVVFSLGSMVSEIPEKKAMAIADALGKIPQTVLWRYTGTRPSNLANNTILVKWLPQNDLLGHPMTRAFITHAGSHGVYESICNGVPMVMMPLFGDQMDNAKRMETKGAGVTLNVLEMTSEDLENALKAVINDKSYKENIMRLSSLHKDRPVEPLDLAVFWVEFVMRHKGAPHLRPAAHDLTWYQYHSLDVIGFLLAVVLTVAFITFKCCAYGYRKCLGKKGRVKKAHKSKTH

[4] = molecular target: T2, UDP-glucuronosyltransferase 1A10 (Homo sapiens, UniProt Q9HAW8); assay: Drug metabolism assessed as human UGT1A10-mediated glucuronidation expressed in baculovirus infected insect sf9 cells incubated for 5 mins prior to UDPGA addition measured after 5 to 30 mins by LC-UV analysis; how it was run: as §1
T2 sequence (Q9HAW8 whole entry): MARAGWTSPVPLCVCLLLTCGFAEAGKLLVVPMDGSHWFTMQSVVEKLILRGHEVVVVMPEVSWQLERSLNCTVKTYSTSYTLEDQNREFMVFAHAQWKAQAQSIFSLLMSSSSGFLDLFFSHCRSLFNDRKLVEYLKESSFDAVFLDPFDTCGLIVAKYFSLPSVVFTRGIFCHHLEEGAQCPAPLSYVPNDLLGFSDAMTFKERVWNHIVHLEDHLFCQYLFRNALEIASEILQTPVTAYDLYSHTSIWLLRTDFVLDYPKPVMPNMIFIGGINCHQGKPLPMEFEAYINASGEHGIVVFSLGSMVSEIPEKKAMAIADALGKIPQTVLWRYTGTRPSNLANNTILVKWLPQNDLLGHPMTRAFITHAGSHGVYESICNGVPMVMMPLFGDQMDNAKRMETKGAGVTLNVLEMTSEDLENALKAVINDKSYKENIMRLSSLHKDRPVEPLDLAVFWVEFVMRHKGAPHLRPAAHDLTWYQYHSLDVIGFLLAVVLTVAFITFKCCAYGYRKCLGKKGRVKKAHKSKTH

[5] = molecular target: T3, UDP-glucuronosyltransferase 2B7 (Homo sapiens, UniProt P16662); assay: Drug metabolism assessed as human UGT2B7-mediated glucuronidation expressed in baculovirus infected insect sf9 cells incubated for 5 mins prior to UDPGA addition measured after 5 to 30 mins by LC-UV analysis; how it was run: as §1
T3 sequence (P16662 whole entry): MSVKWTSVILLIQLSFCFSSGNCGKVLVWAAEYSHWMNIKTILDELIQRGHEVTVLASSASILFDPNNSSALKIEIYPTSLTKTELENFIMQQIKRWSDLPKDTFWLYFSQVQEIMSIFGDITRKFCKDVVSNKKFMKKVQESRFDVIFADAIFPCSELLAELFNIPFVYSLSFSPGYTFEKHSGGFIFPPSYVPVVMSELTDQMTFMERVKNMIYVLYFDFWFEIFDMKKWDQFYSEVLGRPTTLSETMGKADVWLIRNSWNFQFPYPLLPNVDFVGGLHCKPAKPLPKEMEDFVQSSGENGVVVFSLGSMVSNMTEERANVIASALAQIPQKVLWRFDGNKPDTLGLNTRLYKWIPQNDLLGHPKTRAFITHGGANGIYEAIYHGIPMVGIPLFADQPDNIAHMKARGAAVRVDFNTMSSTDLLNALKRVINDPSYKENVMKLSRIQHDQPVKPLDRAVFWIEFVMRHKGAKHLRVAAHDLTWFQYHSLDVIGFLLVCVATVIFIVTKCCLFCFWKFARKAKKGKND

[6] = molecular target: T4, UDP-glucuronosyltransferase 2B15 (Homo sapiens, UniProt P54855); assay: Drug metabolism assessed as human UGT2B15-mediated glucuronidation expressed in baculovirus infected insect sf9 cells incubated for 5 mins prior to UDPGA addition measured after 5 to 30 mins by LC-UV analysis; how it was run: as §1
T4 sequence (P54855 whole entry): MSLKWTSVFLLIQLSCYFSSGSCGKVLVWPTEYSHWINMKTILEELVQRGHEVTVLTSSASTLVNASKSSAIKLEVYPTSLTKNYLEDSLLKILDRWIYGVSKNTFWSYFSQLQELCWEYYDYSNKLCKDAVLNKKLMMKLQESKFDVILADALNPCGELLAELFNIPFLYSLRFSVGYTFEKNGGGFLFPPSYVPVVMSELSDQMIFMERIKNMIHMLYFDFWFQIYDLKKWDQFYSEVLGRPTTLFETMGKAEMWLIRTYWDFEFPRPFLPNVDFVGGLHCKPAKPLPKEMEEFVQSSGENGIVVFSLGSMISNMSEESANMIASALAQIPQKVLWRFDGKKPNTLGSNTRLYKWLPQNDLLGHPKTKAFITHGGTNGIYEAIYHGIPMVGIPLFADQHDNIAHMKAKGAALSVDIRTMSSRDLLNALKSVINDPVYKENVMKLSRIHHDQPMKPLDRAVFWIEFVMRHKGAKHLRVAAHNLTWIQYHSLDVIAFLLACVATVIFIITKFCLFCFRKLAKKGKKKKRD

Drug metabolism (Liver microsome) | Drug metabolism [1] | Drug metabolism [2] | Drug metabolism [3] | Drug metabolism [4] | Drug metabolism ([5]; BLD = below limit of detection) | Drug metabolism [6] | Drug metabolism ([4]; BLD = below limit of detection) | Drug metabolism [5] | SMILES
2700 pmol/min/mg | 2600 pmol/min/mg | 5600 pmol/min/mg | 850 pmol/min/mg | 210 pmol/min/mg | BLD | metabolite_not_detected |  |  | O=C(Nc1ccc(Cl)c(Cl)c1)Nc1ccc(Cl)cc1O
8500 pmol/min/mg | 7900 pmol/min/mg | 7700 pmol/min/mg | 820 pmol/min/mg | 280 pmol/min/mg | BLD | metabolite_not_detected |  |  | O=C(Nc1ccc(Cl)cc1)Nc1cc(Cl)c(Cl)cc1O
5200 pmol/min/mg | 14700 pmol/min/mg | 4200 pmol/min/mg | 520 pmol/min/mg |  |  | metabolite_not_detected | BLD | metabolite_not_detected | O=C(Nc1ccc(Cl)c(O)c1)Nc1ccc(Cl)c(Cl)c1
